Like-named read-outs stand apart in the source and are kept apart here.
Experiments:
PKCα = PKCα (Mus musculus, UniProt P20444); test: Competition with [3H]PDBU binding to PKCα; settings: for Ratio Ki crude/Ki pure: relative to unresolved library E/Z mixture
Procedure, shortened: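 Partially purified mouse PKCα; test compound in DMSO competed with [3H]PDBU. Pure compounds ran 6–7 ligand concentrations; ID50 from sigmoidal fit; Ki = ID50/(1+L/Kd). Crude library mixtures (unresolved E/Z) were tested at a single 1 μM, with Ki calculated from that concentration. The ratio compares crude with pure Ki. Triplicates per concentration; ≥3 independent experiments; mean ± SEM.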

LNCaP cells = test: Apoptosis and radiosensitization in LNCaP cells; assay type: cell-based, human; settings: 10 and 20 μM, 16 h pretreatment, 24 h post radiation (20 Gy)
Procedure, shortened: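 LNCaP human prostate cancer cells were grown at 37°C, 5% CO2 in RPMI-1640 with 10% FCS, 2 mM L-glutamine, antibiotics and 10 mM HEPES (pH 7.2). FCS was replaced by 0.2% human albumin 24 h before the experiment. Cells were pretreated 16 h with test compound (10 or 20 μM), then irradiated (20 Gy). They were fixed 24 h later and stained with bis-benzimide. Cells with ≥3 apoptotic bodies were scored apoptotic by fluorescence microscopy. Mean of two experiments ± standard deviation.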

JB6 cells = test: Anchorage independent transformation in soft agar; assay type: cell-based, Balb/C; settings: DAG-lactone 100 ng/mL, 14 days, normalized to TPA 10 ng/mL; L2-C11: both E- and Z-isomers
Procedure, shortened: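 JB6 cells (10^4) suspended in 0.33% top agar containing DMSO, TPA (10 ng/mL) or test compound (100 ng/mL), layered over 0.5% bottom agar also containing compound. Anchorage-independent colonies counted after 14 days by automated image analysis; colonies >8 cells scored as transformed. Four independent plates seeded. Mean colony number reported relative to TPA as 100%.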

AP-1 = AP-1 luciferase assay; assay type: cell-based, Balb/C; settings: pure DAG-lactone 100 ng/mL, 18 h, normalized to TPA 10 ng/mL; L2-C11: both E- and Z-isomers
MCF-10A cells = test: Cellular motility assay; assay type: cell-based, human; settings: pure compounds, dose response, total area, 20 h
α-secretase = test: α-Secretase activation, secreted sAPPα by immunoblot densitometry in W4 cells; assay type: cell-based, rat; settings: crude sample or control, 1 μM
[1] = system: GFP-tagged PKCα, β, δ and ε; test: Translocation of GFP-tagged PKC isoforms in CHO cells; assay type: cell-based, Chinese hamster; settings: living CHO cells, 300 nM, confocal microscopy
Procedure, shortened: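 PKC isoforms were subcloned into a modified pEGFP-N1 plasmid to give GFP-tagged proteins, which were over-expressed in CHO cells. Localization was followed in real time by confocal microscopy before and after ligand treatment, with membrane translocation from cytosol taken as activation.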

[2] = Library 2, pure sample = E-isomer
[3] = Library 1, pure sample = E-isomer
[4] = Library 1, pure sample = Z-isomer

| Compound | Ratio Ki crude/Ki pure (PKCα; [2]) | Ratio Ki crude/Ki pure (PKCα; [3]) | further results |
| --- | --- | --- | --- |
| (E)-{4-[(3-Chloro-4-fluorophenyl)methylene]-2-(hydroxymethyl)-5-oxo-2-2,3-dihydrofuryl}methyl 2-propylpentanoate [L2-B11] | 6.3 | – | Ki (PKCα; read-out: Pure Sample Ki, Library 2 pure compound, E-isomer): 3.38 ± 0.15 nM |
| CN(C)c1ccc(/C=C2\CC(CO)(COC(=O)c3ccc(N(C)C)cc3)OC2=O)cc1 (centres unmarked) [L1-E5, (E)-(4-{[4-(Dimethylamino)phenyl]methylene}-2-(hydroxymethyl)-5-oxo-2-2,3-dihydrofuryl)methyl 4-(dimethylamino)benzoate] | – | 10.6 | – |
| CCCCC(CC)C(=O)OCC1(CO)C/C(=C\c2ccc(N(C)C)cc2)C(=O)O1 (centres unmarked) [L1-E2, (E)-(4-{[4-(Dimethylamino)phenyl]methylene}-2-(hydroxymethyl)-5-oxo-2-2,3-dihydrofuryl)methyl 2-ethylhexanoate] | – | 7.4 | – |
| CCCC(CCC)C(=O)OCC1(CO)C/C(=C\c2ccc(C(F)(F)F)cc2)C(=O)O1 (centres unmarked) [L2-B4, (E)-(2-(Hydroxymethyl)-5-oxo-4-{[4-(trifluoromethyl)phenyl]methylene}-2-2,3-dihydrofuryl)methyl 2-propylpentanoate] | 5.6 | – | induction of apoptosis (LNCaP cells): induction of apoptosis; transforming activity (anchorage independent colonies) (JB6 cells): minimal transforming properties; AP-1 activation (AP-1 dependent luciferase activity) (AP-1): very strong AP-1 transcription factor activation |
| CC(C)(C)C(=O)OCC1(CO)C/C(=C\c2ccc(F)c(Cl)c2)C(=O)O1 (centres unmarked) [L2-F10, (E)-{4-[(3-Chloro-4-fluorophenyl)methylene]-2-(hydroxymethyl)-5-oxo-2-2,3-dihydrofuryl}methyl 2,2-dimethylpropanoate] | 1.8 | – | – |
| COc1ccc(C(=O)OCC2(CO)C/C(=C\c3ccc([N+](=O)[O-])cc3)C(=O)O2)cc1 (centres unmarked) [L1-H6, (E)-{2-(Hydroxymethyl)-4-[(4-nitrophenyl)methylene]-5-oxo-2-2,3-dihydrofuryl}methyl 4-methoxybenzoate] | – | 2.7 | – |
| COc1ccc(/C=C2\CC(CO)(COC(=O)c3c(C(C)C)cc(C(C)C)cc3C(C)C)OC2=O)cc1 (centres unmarked) [L1-F12, (E)-{2-(Hydroxymethyl)-4-[(4-methoxyphenyl)methylene]-5-oxo-2-2,3-dihydrofuryl}methyl 2,4,6-tris(methylethyl)benzoate] | – | 24.6 | – |
| CCCC(CCC)C(=O)OCC1(CO)C/C(=C\c2ccc(F)cc2)C(=O)O1 (centres unmarked) [L2-B7, (E)-{4-[(4-Fluorophenyl)methylene]-2-(hydroxymethyl)-5-oxo-2-2,3-dihydrofuryl}methyl 2-propylpentanoate] | 3.0 | – | induction of apoptosis (LNCaP cells): induction of apoptosis; transforming activity (anchorage independent colonies) (JB6 cells): minimal transforming properties; AP-1 activation (AP-1 dependent luciferase activity) (AP-1): very strong AP-1 transcription factor activation |
| CCCCCC/C=C1/CC(CO)(COC(=O)c2c(C(C)C)cc(C(C)C)cc2C(C)C)OC1=O (centres unmarked) [L1-A12, (Z)-[4-Heptylidene-2-(hydroxymethyl)-5-oxo-2-2,3-dihydrofuryl]methyl 2,4,6-tris(methylethyl)benzoate] | – | – | Ratio Ki crude/Ki pure (PKCα; [4]): 50.4 |
| CCCC(CCC)C(=O)OCC1(CO)C/C(=C\c2ccc(F)c(Br)c2)C(=O)O1 (centres unmarked) [L2-B12, (E)-{4-[(3-Bromo-4-fluorophenyl)methylene]-2-(hydroxymethyl)-5-oxo-2-2,3-dihydrofuryl}methyl 2-propylpentanoate] | 3.0 | – | induction of cell motility (MCF-10A cells): very weak effect on cell motility; Ki (PKCα): ~2 nM |
| COc1ccc(C(=O)OCC2(CO)C/C(=C\c3ccc(N(C)C)cc3)C(=O)O2)cc1 (centres unmarked) [L1-E6, (E)-(4-{[4-(Dimethylamino)phenyl]methylene}-2-(hydroxymethyl)-5-oxo-2-2,3-dihydrofuryl)methyl 4-methoxybenzoate] | – | 8.7 | α-secretase activity (sAPPα) relative to untreated cells (100%) (α-secretase): 177% |
| COc1ccc(/C=C2\CC(CO)(COC(=O)c3ccc(OC)cc3)OC2=O)cc1 (centres unmarked) [L1-F6, (E)-{2-(Hydroxymethyl)-4-[(4-methoxyphenyl)methylene]-5-oxo-1-2,3-dihydrofuryl}methyl 4-methoxybenzoate] | – | 2.6 | – |
| COc1ccc(/C=C2\CC(CO)(COC(=O)c3ccc(N(C)C)cc3)OC2=O)cc1 (centres unmarked) [L1-F5, (E)-{2-(Hydroxymethyl)-4-[(4-methoxyphenyl)methylene]-5-oxo-1-2,3-dihydrofuryl}methyl 4-(dimethylamino)benzoate] | – | 7.5 | – |
| CCCC(CCC)C(=O)OCC1(CO)C/C(=C\c2ccc(F)c(Cl)c2)C(=O)O1 (centres unmarked) [L2-B10, (E)-{4-[(3-Chloro-4-fluorophenyl)methylene]-2-(hydroxymethyl)-5-oxo-2-2,3-dihydrofuryl}methyl 2-propylpentanoate] | 3.8 | – | – |
| CCCCC(/C=C1/CC(CO)(COC(=O)c2ccc(N(C)C)cc2)OC1=O)CC (centres unmarked) [L1-B5, (Z)-[4-(2-Ethylhexylidene)-2-(hydroxymethyl)-5-oxo-2-2,3-dihydrofuryl]methyl 4-(dimethylamino)benzoate] | – | – | Ratio Ki crude/Ki pure (PKCα; [4]): 3.4 |
| CC(C)C(=O)OCC1(CO)C/C(=C/c2ccccc2C(F)(F)F)C(=O)O1 (centres unmarked) [L2-A1, (Z)-(2-(Hydroxymethyl)-5-oxo-4-{[2-(trifluoromethyl)phenyl]-methylene}-2-2,3-dihydrofuryl)methyl 2-methylpropanoate] | – | – | Ratio Ki crude/Ki pure (PKCα; Library 2, pure sample = Z-isomer): 0.51 |
| CCCCC(/C=C1/CC(CO)(COC(=O)c2ccc([N+](=O)[O-])cc2)OC1=O)CC (centres unmarked) [L1-B8, (Z)-[4-(2-Ethylhexylidene)-2-(hydroxymethyl)-5-oxo-2-2,3-dihydrofuryl]methyl 4-nitrobenzoate] | – | – | Ratio Ki crude/Ki pure (PKCα; [4]): 1.4 |
| CN(C)c1ccc(/C=C2\CC(CO)(COC(=O)c3ccc([N+](=O)[O-])cc3)OC2=O)cc1 (centres unmarked) [L1-E8, (E)-(4-{[4-(Dimethylamino)phenyl]methylene}-2-(hydroxymethyl)-5-oxo-2-2,3-dihydrofuryl)methyl 4-nitrobenzoate] | – | 5.8 | – |
| CCC(C(=O)OCC1(CO)C/C(=C\c2ccc(-c3ccc(C(F)(F)F)cc3)cc2)C(=O)O1)c1ccccc1 (centres unmarked) [L2-D6, (E)-[2-(Hydroxymethyl)-5-oxo-4-({4-[4-(trifluoromethyl)phenyl]phenyl}methylene)-2-2,3-dihydrofuryl]methyl 2-phenylbutanoate] | 5.8 | – | induction of cell motility (MCF-10A cells): mimics L2-C12 in terms of inducing cell motility |
| CCCCC(CC)C(=O)OCC1(CO)C/C(=C\c2ccc(F)c(Br)c2)C(=O)O1 (centres unmarked) [L2-C12, (E)-{4-[(3-Bromo-4-fluorophenyl)methylene]-2-(hydroxymethyl)-5-oxo-2-2,3-dihydrofuryl}methyl 2-ethylhexanoate] | 2.9 | – | induction of cell motility (MCF-10A cells): induced cell motility; translocation of PKC isozymes α, β, δ and ε [1]: translocated very quickly |
| O=C1OC(CO)(COC(=O)c2ccc([N+](=O)[O-])cc2)C/C1=C\c1ccc([N+](=O)[O-])cc1 (centres unmarked) [L1-H8, (E)-{2-(Hydroxymethyl)-4-[(4-nitrophenyl)methylene]-5-oxo-2-2,3-dihydrofuryl}methyl 4-nitrobenzoate] | – | 5.2 | – |
| COc1ccc(/C=C2\CC(CO)(COC(=O)c3c(C)cc(C)cc3C)OC2=O)cc1 (centres unmarked) [L1-F11, (E)-{2-(Hydroxymethyl)-4-[(4-methoxyphenyl)methylene]-5-oxo-2-2,3-dihydrofuryl}methyl 2,4,6-trimethylbenzoate] | – | 32.0 | – |
| CCCCC(CC)C(=O)OCC1(CO)C/C(=C\c2ccc(Cl)cc2)C(=O)O1 (centres unmarked) [L2-C8, (E)-{4-[(4-Chlorophenyl)methylene]-2-(hydroxymethyl)-5-oxo-2-2,3-dihydrofuryl}methyl 2-ethylhexanoate] | 4.3 | – | transforming activity (anchorage independent colonies) (JB6 cells): significant transforming activity; AP-1 activation (AP-1 dependent luciferase activity) (AP-1): able to induce AP-1 activation |

Reference: PMC2574997 (Journal of medicinal chemistry, 2008)
